An excerpt weighted towards active compounds, which were near 4% of everything screened.
TAAR1 antag – human TAAR1 antagonists, primary screen, Fluo-8 calcium fluorescence, CHO RD-HGA16 cells; antagonist; inhibition, % at 3 µM; actives 1.5% (n = 360,000); Trace amine-associated receptor 1 (Homo sapiens), Q96RJ0;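 active = inhibition above a per-plate cutoff, the mean inhibition of test compounds on that plate plus 3 SD, cut at about 49% in these data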;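 note: 0% = DMSO plus EC80 beta-PEA response and 100% = DMSO alone without agonist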
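System: CHO RD-HGA16 cells bearing hTAAR1. Reagent: EC80 β-phenethylamine stimulus. Schedule: seeding 17-24 h prior, 75-min 37 °C, 30-min RT dye loading. Signal: Fluo-8 intracellular calcium dye fluorescence, real-time kinetic reads. Read-out: % inhibition from peak post-agonist over basal fluorescence ratio. Benchmarks: vehicle wells and EC80 agonist wells. Replicates: n of 1.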
TAAR1 agonist – human TAAR1 agonists, primary screen, Fluo-8 calcium fluorescence, CHO RD-HGA16 cells. activation, % at 3 µM. AID 624467, 2012. actives 0.99% (n = 360,000). vehicle wells 0%, saturating PEA agonist 100%;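 active = activation above the mean activation of all test compounds in the run plus 3 SD, cut at about 38% in these data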
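System: CHO-derived RD-HGA16 cells with stable Gα16 and human TAAR1. Times: 17-24 h plating, Fluo-8 75 min 37 °C, 30 min RT. Measured by: calcium-sensitive Fluo-8 signal, excitation 470-495, emission 515-575 nm. Read-out basis: % activation relative to PEA EC100 response. Control set: DMSO and PEA EC100. Repeats: no replicates (n 1).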
NTR1 ag – agonists of human NTR1, primary screen, imaging, U2OS cells, beta-arrestin-GFP, high content; Neurotensin receptor type 1 (Homo sapiens), P30989; actives 0.17% (n = 330,000); NTR1-U2OS beta-arrestin-GFP spot imaging, agonist mode; activation, % at 20 µM;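 active = activation at or above 40% of the spot to cytoplasm intensity ratio, with at least 20 cells analyzed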;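 note: 0% = DMSO without peptide and 100% = 100 nM NTR1 peptide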
OX1R antag-1 – OX1R (HCRTR1) antagonists, primary screen, fluorescence, CHO/OX1R cells, Fluo-8 calcium, orexin A; Fluo-8 calcium fluorescence; inhibition, % at 5 µM; actives 0.43% (n = 330,000);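 active = inhibition above its plate's threshold, mean inhibition of all tested compounds on the plate plus 3 SD, cut at about 37% in these data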;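 note: 0% = orexin A challenge wells and 100% = SB-334867-A antagonist wells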
Target sequence (O43613 whole entry, looked up): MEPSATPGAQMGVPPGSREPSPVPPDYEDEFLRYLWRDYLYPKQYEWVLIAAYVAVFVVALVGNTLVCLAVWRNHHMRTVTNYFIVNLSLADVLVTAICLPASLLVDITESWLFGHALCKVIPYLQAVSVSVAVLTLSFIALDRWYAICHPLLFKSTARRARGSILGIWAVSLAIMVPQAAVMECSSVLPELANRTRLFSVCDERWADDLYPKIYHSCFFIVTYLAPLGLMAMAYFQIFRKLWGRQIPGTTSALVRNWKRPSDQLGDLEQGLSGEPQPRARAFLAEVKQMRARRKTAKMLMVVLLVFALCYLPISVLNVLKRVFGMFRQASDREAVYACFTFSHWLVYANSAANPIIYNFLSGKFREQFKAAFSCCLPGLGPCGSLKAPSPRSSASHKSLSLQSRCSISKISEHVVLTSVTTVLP
OX1R antag-2 – antagonists of human orexin 1 receptor (OX1R). Orexin/Hypocretin receptor type 1 (Homo sapiens), O43613. OX1R-expressing cells, FRET antagonist read-out. inhibition, % at 6.6 µM. actives 1.8% (n = 330,000). AID 485270, 2010; in the data active = inhibition mostly above about 38%, no sharp cut-off; inactive = mostly below about 40%;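 note: 0% = agonist challenge alone and 100% = reference antagonist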
CHO parental Ca – ATP-evoked calcium signal inhibitors, parental CHO, primary screen, counter-screen for OX1R antagonist project, cell-based, fluorescence, Fluo-8 calcium dye. actives 0.63% (n = 330,000). parental CHO-K1, ATP-induced calcium, Fluo-8 fluorescence. inhibition, % at 5.6 µM;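 active = inhibition above that plate's mean sample inhibition plus 3 SD, cut at about 26% in these data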;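 note: 0% = ATP-challenged DMSO wells and 100% = DMSO wells without ATP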
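test system = CHO parental line | reagent = ATP stimulus | measured by = intracellular calcium via Fluo-8 no-wash fluorescent dye | control set = ATP and no-ATP DMSO wells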
Numbers without * were called inactive; nt = no result shown.

SMILES	TAAR1 antag	TAAR1 agonist	NTR1 ag	OX1R antag-1	OX1R antag-2	CHO parental Ca
COc1ccc(-c2noc(COc3ccccc3OC)n2)cc1OC	-16	0	1	4	47*	-7
CCn1cc([N+](=O)[O-])c(C(=O)Nc2c(C)nn(Cc3cccc(F)c3)c2C)n1	5	2	3	-9	-2	-5
COc1cc2c(cc1OC)[C@@]1(c3ccccc3)CCCC[C@H]1[C@@H]2NC(=O)C(F)(F)F	-18	1	nt	nt	nt	nt
COCCn1c(SCC(=O)N2CCc3ccccc3C2)nc2ccccc2c1=O	19	3	-1	-4	72*	-16
CC1(S(=O)(=O)O)CC(=O)c2ccccc2C1=O (stereo not given)	3	0	2	-2	60*	-2
Cc1ccc(NC(=O)c2cc(N3C(=O)C=CC3=O)ccc2N2CCOCC2)cc1Cl	51*	30	nt	25	5	6
O=C(O)c1ccc(N/N=C/C=C/c2ccc([N+](=O)[O-])o2)cc1	42	33	-3	49*	63	52*
C[C@@H]1CCCCO[C@@H](CN(C)C(=O)NC2CCCCC2)[C@@H](C)CN([C@H](C)CO)C(=O)c2cc(N(C)C)ccc2O1	-3	-1	nt	nt	nt	nt
CCOc1ccc(OCC(=O)OCC(=O)NNC(=O)c2ccc([N+](=O)[O-])cc2)cc1	2	1	-1	3	57*	7
COc1ccc(C2=CN(Cc3ccccc3)C(c3ccccc3)CC2=O)cc1 (stereo not given)	39	6	-1	6	13	-40
Cc1cccc(-n2ncc3c2CCCC3NC(=O)c2ccncc2)c1C (stereo not given)	22	7	nt	nt	nt	nt
Cc1cc(C)cc(NC(=O)CSc2nnc(Cc3cccn3C)n2-c2ccc(F)cc2)c1	-9	2	0	-18	18	-17
O=C(NCC(c1cccs1)N1CCOCC1)c1ccccc1NS(=O)(=O)c1ccc(Cl)c([N+](=O)[O-])c1 (stereo not given)	-6	9	10	-6	45*	-4
CCN(CC)c1ccc(/C=C/c2cccc[n+]2C)c(OC)c1	8	10	-3	25	65	36*
COc1ccc(NC(=O)c2oc3ccccc3c2C)c(OC)c1	-11	10	6	2	53*	-21
COc1ccc(C(N)c2nccc3cc(OC)c(OC)cc23)cc1OC (stereo not given)	nt	nt	0	-41	73*	-14
CC(C)Cc1nnc(NC(=O)CCC(=O)NC2CCCCC2)s1	-9	3	0	6	-1	5
O=C(c1ccccc1)N1N=C(c2cccs2)CC1c1ccccc1O (stereo not given)	-10	4	4	-29	8	-4
Cc1ccc(NC(=O)C[n+]2ccn(C3=C([O-])c4ccccc4C3=O)c2)cc1	11	43*	-1	-7	40	-2
COc1ccc(NC(=O)N2CCN(c3ccc([N+](=O)[O-])cc3)CC2)cc1	28	3	3	9	25	6
O=[N+]([O-])c1ccc2c(OCc3nnc(-c4ccccc4Br)o3)ncnc2c1	-12	3	2	-14	49*	-15
Cc1nn(Cc2ccccc2)c(C)c1NC(=O)c1ccc([N+](=O)[O-])cc1[N+](=O)[O-]	7	3	0	-13	45*	-3
Cc1onc(-c2ccccc2Cl)c1C(=O)OCC(=O)N1CCCCC1	-21	10	0	-23	1	-18
CN(C)S(=O)(=O)c1ccc(Cl)c(NC(=O)COC(=O)c2cc(-c3ccccc3)nc3ccccc23)c1	52*	4	0	-3	11	-5
COc1cc(C=C2CCCC(=Cc3ccc(OCC4CO4)c(OC)c3)C2=O)ccc1OCC1CO1 (stereo not given)	61*	11	nt	nt	nt	nt
Cc1ccc(-n2c(CNC(=O)c3cccs3)nnc2SCC(=O)NO)cc1	-12	-1	1	-22	6	-8
CN(CC(=O)Nc1ncn[nH]1)S(=O)(=O)c1ccc(Cl)cc1	-3	0	-1	-1	4	9
Cc1ccc(Oc2cccc3c2S(=O)(=O)N([C@H](C)c2ccccc2)C[C@@H](COCc2ccccc2)O3)cc1	-4	4	nt	nt	nt	nt

Source: PubChem BioAssay
